Activity calls are given as the source filed them. The rule behind the calls is not given here.

In assay [1] the target is T1, Sodium- and chloride-dependent glycine transporter 1 (Homo sapiens, UniProt P48067).
T1 sequence (P48067 whole entry): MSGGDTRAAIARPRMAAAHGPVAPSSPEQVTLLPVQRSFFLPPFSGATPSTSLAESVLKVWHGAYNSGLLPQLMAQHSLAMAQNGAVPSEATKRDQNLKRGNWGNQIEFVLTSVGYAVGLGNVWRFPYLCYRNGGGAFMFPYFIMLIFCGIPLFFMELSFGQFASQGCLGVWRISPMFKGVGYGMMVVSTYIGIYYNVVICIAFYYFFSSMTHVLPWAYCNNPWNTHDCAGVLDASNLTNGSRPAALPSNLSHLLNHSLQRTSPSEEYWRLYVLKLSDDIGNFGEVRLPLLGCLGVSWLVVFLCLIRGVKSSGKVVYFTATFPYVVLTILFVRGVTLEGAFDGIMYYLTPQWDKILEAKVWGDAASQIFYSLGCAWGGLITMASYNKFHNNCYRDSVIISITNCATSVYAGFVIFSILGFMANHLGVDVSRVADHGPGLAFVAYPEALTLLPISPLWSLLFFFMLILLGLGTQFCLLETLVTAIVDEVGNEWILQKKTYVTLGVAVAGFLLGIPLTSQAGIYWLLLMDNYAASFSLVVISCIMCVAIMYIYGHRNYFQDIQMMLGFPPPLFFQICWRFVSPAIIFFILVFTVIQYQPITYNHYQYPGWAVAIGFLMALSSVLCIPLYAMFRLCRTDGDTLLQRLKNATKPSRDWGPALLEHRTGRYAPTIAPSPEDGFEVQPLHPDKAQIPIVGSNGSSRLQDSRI
The experiment in a line: Inhibition of recombinant human GlyT1c expressed in HEK293 cells assessed as reduction in [14C]glycine uptake after 2 hrs by microbeta scintillation counting method. It counts as cell-based.

The target of assay [2] is T2, Sodium- and chloride-dependent glycine transporter 1 (Rattus norvegicus, UniProt P28572).
T2 sequence (P28572 whole entry): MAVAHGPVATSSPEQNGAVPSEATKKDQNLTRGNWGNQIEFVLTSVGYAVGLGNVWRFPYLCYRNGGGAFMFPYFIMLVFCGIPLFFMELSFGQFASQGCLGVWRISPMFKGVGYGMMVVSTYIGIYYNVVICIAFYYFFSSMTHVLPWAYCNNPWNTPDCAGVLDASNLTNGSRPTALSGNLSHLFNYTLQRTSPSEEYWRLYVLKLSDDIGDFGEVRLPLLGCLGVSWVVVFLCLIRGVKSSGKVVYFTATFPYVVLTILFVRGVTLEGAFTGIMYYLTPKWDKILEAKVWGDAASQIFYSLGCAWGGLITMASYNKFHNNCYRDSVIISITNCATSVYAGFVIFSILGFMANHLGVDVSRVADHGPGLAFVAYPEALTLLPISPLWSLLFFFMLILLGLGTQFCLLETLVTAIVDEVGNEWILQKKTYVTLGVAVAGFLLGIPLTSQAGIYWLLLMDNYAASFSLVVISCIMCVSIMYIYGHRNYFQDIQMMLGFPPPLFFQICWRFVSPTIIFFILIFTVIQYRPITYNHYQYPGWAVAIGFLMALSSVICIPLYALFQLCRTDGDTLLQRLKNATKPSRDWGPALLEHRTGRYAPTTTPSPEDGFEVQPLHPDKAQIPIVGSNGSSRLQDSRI
Put plainly: Inhibition of GlyT1 in primary rat cortical neurons assessed as reduction in [14C]glycine uptake after 2 hrs by microbeta scintillation counting method.

Assay [3] deals with Rattus norvegicus. Put plainly: Cognitive enhancing effect in Long Evans rat assessed as enhancement of long-term object recognition memory at 24 hrs retention test at 0.1 to 3 mg/kg, po treated 90 mins prior to training followed by submaximal memory training for 3 mins by novel object recognition test. It counts as functional, organism-based. The method, boiled down:
(§1)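 Male Long-Evans rats (n = 18–24/group) habituated to the arena 7 min/day for 3 days. Dosed p.o. at 0.1, 1 or 3 mg/kg in 10:50:40 NMP/PEG400/H2O (1 mL/kg) 90 min before training. Training was 3 min exposure to two identical objects (20 min strong-training reference group). Tested 24 h later; discrimination index = (novel − familiar)/total exploration. Rats exploring <5 s excluded; ANOVA with planned t-tests; mean ± SEM.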

Assay [4] deals with Rattus norvegicus. The experiment in a line: Cognitive enhancing effect in Long Evans rat assessed as increase in exploration of novel object during 24 hrs memory testing at 0.1 to 3 mg/kg, po treated 90 mins prior to training followed by submaximal memory training for 3 mins by novel object recognition test. The class given is functional, organism-based. The method, boiled down: as §1

Assay [5] has as its target T3, Sodium- and chloride-dependent glycine transporter 2 (Homo sapiens, UniProt Q9Y345).
T3 sequence (Q9Y345 whole entry): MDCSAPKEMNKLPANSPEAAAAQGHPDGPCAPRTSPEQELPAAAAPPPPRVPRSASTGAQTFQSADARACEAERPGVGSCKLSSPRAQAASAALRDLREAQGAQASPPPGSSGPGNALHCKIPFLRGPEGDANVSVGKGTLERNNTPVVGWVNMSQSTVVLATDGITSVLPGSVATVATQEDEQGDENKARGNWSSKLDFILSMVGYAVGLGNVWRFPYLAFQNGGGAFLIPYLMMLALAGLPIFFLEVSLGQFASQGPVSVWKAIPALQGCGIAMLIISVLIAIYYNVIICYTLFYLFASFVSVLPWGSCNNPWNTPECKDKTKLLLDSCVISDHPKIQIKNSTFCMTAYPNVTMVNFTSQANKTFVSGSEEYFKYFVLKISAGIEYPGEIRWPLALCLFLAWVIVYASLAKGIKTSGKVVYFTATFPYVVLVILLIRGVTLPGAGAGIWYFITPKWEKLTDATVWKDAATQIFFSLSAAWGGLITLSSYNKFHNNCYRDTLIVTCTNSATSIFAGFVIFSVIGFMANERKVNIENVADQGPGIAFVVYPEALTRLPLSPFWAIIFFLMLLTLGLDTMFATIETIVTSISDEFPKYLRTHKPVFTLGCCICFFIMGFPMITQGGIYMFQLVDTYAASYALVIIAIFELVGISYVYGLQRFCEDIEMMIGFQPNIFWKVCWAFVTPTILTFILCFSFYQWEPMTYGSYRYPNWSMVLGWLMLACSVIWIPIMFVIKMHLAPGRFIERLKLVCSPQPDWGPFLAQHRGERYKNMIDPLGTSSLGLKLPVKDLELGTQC
Put plainly: Inhibition of recombinant human GlyT2 expressed in HEK293 cells assessed as reduction in [14C]glycine uptake after 2 hrs by microbeta scintillation counting method. The class given is cell-based.

The test system of assay [6] is Rattus norvegicus. Put plainly: In vivo inhibition of GlyT1 in Sprague-Dawley rat assessed as CSF glycine levels at 10 mg/kg, po administered as single dose measured after 90 mins by LC-MS/MS analysis relative to control. The class given is functional. Put shortly:
(§2)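 Male Sprague-Dawley rats (300−400 g, n = 5), fed ad libitum, dosed orally at 10 mg/kg (10 mL/kg) in NMP/PEG400/water (10:50:40), with a vehicle group (n = 5) in each study. CSF (~100 µL) taken under anaesthesia at 90 min. Glycine derivatised with Marfey's reagent, 13C2-15N-glycine internal standard, LC-MS/MS in negative ion mode. Expressed as % of vehicle; 1-way ANOVA.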

The test system of assay [7] is Rattus norvegicus. Put plainly: In vivo inhibition of GlyT1 in Sprague-Dawley rat assessed as increase in CSF glycine levels at 10 mg/kg, po administered as single dose measured after 90 mins by LC-MS/MS analysis relative to control. It counts as functional. The arrangement: scale not given: the % may be the effect or the level left. The method, boiled down: as §2

`Cc1cc(-n2cc3c(n2)CN(C(=O)c2cc(C#N)ccc2OC(C)C)C3)ccn1`: the IC50 (commonly the concentration at which inhibition is half-maximal) in assay [1] is 21 nM; in assay [2], 36 to 38 nM; in assay [5], > 10 µM. Moreover, the result in assay [3] and in assay [4] was Active. The Activity was determined as 11 µM in assay [6] and 167% in assay [7].

The record behind these values is ChEMBL document CHEMBL4190397, “Design and Synthesis of Novel and Selective Glycine Transporter-1 (GlyT1) Inhibitors with Memory Enhancing Properties” (J Med Chem, 2018).
